Measured values collected from several papers.
Each line is one published result; the experiments were not run side by side.
Target: MAP kinase-activated protein kinase 5 (MAPKAPK5, Homo sapiens, UniProt Q8IW41)
One construct used (Q8IW41 1-473): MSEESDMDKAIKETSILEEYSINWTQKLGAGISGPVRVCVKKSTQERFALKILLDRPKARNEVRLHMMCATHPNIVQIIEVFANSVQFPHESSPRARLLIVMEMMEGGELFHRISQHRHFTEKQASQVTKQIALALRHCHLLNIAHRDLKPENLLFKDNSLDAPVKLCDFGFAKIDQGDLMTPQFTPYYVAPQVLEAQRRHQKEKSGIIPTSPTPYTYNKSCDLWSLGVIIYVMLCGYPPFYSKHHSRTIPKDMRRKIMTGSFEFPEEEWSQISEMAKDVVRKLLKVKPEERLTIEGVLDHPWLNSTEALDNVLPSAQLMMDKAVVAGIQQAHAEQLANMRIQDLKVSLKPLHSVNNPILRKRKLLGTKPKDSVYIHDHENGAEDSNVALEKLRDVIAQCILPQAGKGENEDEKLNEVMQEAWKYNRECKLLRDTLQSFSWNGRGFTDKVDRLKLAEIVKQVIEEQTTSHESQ

Structure (SMILES) | read-out | action | technique | tested at | measurement | value
CC(C)(C)c1nc(-c2cccc(NS(=O)(=O)c3c(F)cccc3F)c2F)c(-c2ccnc(N)n2)s1 | enzyme activity | inhibitor | radiometric | 1 µM | remaining activity | 37%
Nc1nc(NC2CCCCC2)sc1C(=O)c1ccccc1 | enzyme activity | inhibitor |  | 10 µM | remaining activity | 96%
CC(C)(O)[C@H]1CC[C@H](Nc2ccc3ncc(-c4cccc(C(F)(F)F)c4)n3n2)CC1 | enzyme activity | inhibitor |  | 1 µM | remaining activity | 105%
CNCc1ccc(-c2cc(-c3nc(-c4ccc(S(=O)(=O)C(C)C)cc4)cnc3N)on2)cc1 | enzyme activity | inhibitor |  | 0.4 µM | inhibition | 0%
O=C1CCc2cc(Nc3cc(OC4CCOCC4)c([N+](=O)[O-])cc3Cl)ccc2N1 | cell-free assay |  | competition with immobilised ligand | 1 µM | remaining binding | 78%
O=C(CSc1nc2nccnc2c(=O)n1CCc1ccccc1)Nc1nccs1 | enzyme activity | inhibitor |  | 10 µM | inhibition | -2%
N#CCCc1ccc2c(c1)-c1[nH]c3ccc([N+](=O)[O-])cc3c1CC(=O)N2 | cell-free assay |  |  | 0.5 µM | remaining signal | 94.3%
Cn1cnc(Br)c1C1=CN(c2ncnc3[nH]cnc23)CCS1 | enzyme activity | inhibitor | radiometric | 2 µM | inhibition | 15.2%
CCN(CC)CCNC(=O)c1c(C)[nH]c(/C=C2\C(=O)Nc3ccc(F)cc32)c1C | cell-free assay |  |  | 0.5 µM | remaining signal | 82.7%
COc1cc2ncnc(Nc3ccc(Oc4ccccc4)cc3C)c2cc1OC | enzyme activity | inhibitor |  | 1 µM | inhibition | 3%
CCS(=O)(=O)c1cc2cc(C[C@@](O)(CC(C)(C)c3ccc(F)cc3C(N)=O)C(F)(F)F)[nH]c2cn1 | cell-free assay |  | competition with immobilised ligand | 1 µM | remaining binding | 81%
COc1cc(/C=C/C(=O)CC(=O)/C=C/c2ccc(O)c(OC)c2)ccc1O | enzyme activity | inhibitor |  | 1 µM | activity vs control | 101%
C[C@H](c1ccc(F)cc1)N(Cc1cccc(C(=O)O)c1)C(=O)c1cnc2ccccc2c1 | cell-free assay |  | competition with immobilised ligand | 1 µM | remaining binding | 96%
Oc1cccc(-c2nc(N3CCOCC3)c3oc4ncccc4c3n2)c1 | enzyme activity | inhibitor |  | 10 µM | remaining activity | 77%
O=c1nc(-c2ccccn2)sc2ccccc12 | binding |  | competition with immobilised ligand | 1 µM | remaining binding | 92%
Cc1sc(C(=O)NC2COC2)cc1-n1cc(NC(=O)Nc2c(F)cccc2Cl)cn1 | enzyme activity | inhibitor |  | 10 µM | remaining activity | 96.5%
CC(=O)C1=C(C)N(c2cccc(C(F)(F)F)c2)C(=O)N[C@@H]1c1ccc(C#N)nc1 | cell-free assay |  | competition with immobilised ligand | 1 µM | remaining binding | 100%
CNC(=O)c1cc(Oc2ccc(NC(=O)Nc3ccc(Cl)c(C(F)(F)F)c3)cc2)ccn1 | enzyme activity | inhibitor |  | 10 µM | inhibition | 66%
